Among the data in ChEMBL document CHEMBL4145593, “Discovery of Orally Bioavailable Selective Inhibitors of the Sodium-Phosphate Cotransporter NaPi2a (SLC34A1)” (ACS Med Chem Lett, 2018) are bioavailability values, retold here.

Each structure is given as a SMILES string.

The data set is described as follows: Oral bioavailability in Wistar Han rat at 5 mg/kg. The format is ADME, organism-based. Particulars: in vivo. Put shortly:
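Oral dosing at 5 or 50 mg/kg as a suspension in 0.5% methylcellulose (10 mL/kg). Values are the arithmetic mean of n = 2 animals.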

Regarding `Cc1[nH]c2c(N3CCO[C@H](CO)C3)c(C#N)c(C(F)(F)F)nc2c1Cl`, the bioavailability (usually the share of a dose that reaches the circulation, judged against a reference dose that is usually intravenous) stood at 87%.
